Experimental data: ChEMBL document CHEMBL4382192, “Discovery of a potent dual ALK and EGFR T790M inhibitor” (Eur J Med Chem, 2017)

How the values were obtained:
[1] = target: Serine/threonine-protein kinase MARK1 (Homo sapiens) (UniProt Q9P0L2); assay: Binding affinity to wild-type human partial length MARK1 (Q30 to T341 residues) expressed in bacterial expression system assessed as residual binding level at 1 uM by Kinomescan method relative to control
[2] = target: Receptor tyrosine-protein kinase erbB-4 (Homo sapiens, UniProt Q15303); assay: Binding affinity to wild-type human partial length ERBB4 (L690 to K994 residues) expressed in bacterial expression system assessed as residual binding level at 1 uM by Kinomescan method relative to control
[3] = target: Wee1-like protein kinase 2 (Homo sapiens) (UniProt P0C1S8); assay: Binding affinity to wild-type human partial length WEE2 (M204 to K492 residues) expressed in bacterial expression system assessed as residual binding level at 1 uM by Kinomescan method relative to control
[4] = target: Serine/threonine-protein kinase tousled-like 2 (Homo sapiens) (UniProt Q86UE8); assay: Binding affinity to wild-type human partial length TLK2 (E424 to N749 residues) expressed in bacterial expression system assessed as residual binding level at 1 uM by Kinomescan method relative to control
[5] = tested on: Mast/stem cell growth factor receptor Kit (Homo sapiens), P10721 [L576P]; assay: Binding affinity to human partial length KIT L576P mutant (Y545 to D952 residues) expressed in bacterial expression system assessed as residual binding level at 1 uM by Kinomescan method relative to control
Method in brief: (§1)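 Kinome-wide selectivity panel run by the KINOMEscan method, with the test compound at a single concentration of 1 μM. Wild-type and mutant kinases were profiled in the same screen.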

[6] = tested on: Tyrosine-protein kinase ABL1 (Homo sapiens), P00519 [F317L]; assay: Binding affinity to human phosphorylated ABL1 F317L mutant (S229 to K512 residues) expressed in mammalian expression system assessed as residual binding level at 1 uM by Kinomescan method relative to control; method in brief: as §1
[7] = target: Beta-adrenergic receptor kinase 1 (Homo sapiens) (UniProt P25098); assay: Binding affinity to wild-type human full length GRK2 (M1 to L689 residues) expressed in mammalian expression system assessed as residual binding level at 1 uM by Kinomescan method relative to control
Method in brief: (§2)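 Single-point kinome-wide KINOMEscan binding panel, test compound at 1 μM, run by the provider's standard protocol.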

[8] = target: Ribosomal protein S6 kinase alpha-5 (Homo sapiens) (UniProt O75582); assay: Binding affinity to wild-type human partial length N-terminal RPS6KA5 kinase domain 1 expressed in bacterial expression system assessed as residual binding level at 1 uM by Kinomescan method relative to control
[9] = tested on: eIF-2-alpha kinase GCN2 (Homo sapiens), Q9P2K8 [S808G]; assay: Binding affinity to wild-type human partial length GCN2 kinase domain 2 (R585 to T1018 residues) S808G mutant expressed in bacterial expression system assessed as residual binding level at 1 uM by Kinomescan method relative to control
[10] = target: Serine/threonine-protein kinase RIO3 (Homo sapiens) (UniProt O14730); assay: Binding affinity to wild-type human full length RIOK3 (M1 to E519 residues) expressed in bacterial expression system assessed as residual binding level at 1 uM by Kinomescan method relative to control; method in brief: as §2
[11] = target: Serine/threonine-protein kinase OSR1 (Homo sapiens) (UniProt O95747); assay: Binding affinity to wild-type human full length OSR1 (M1 to S527 residues) expressed in mammalian expression system assessed as residual binding level at 1 uM by Kinomescan method relative to control; method in brief: as §2
[12] = target: Epithelial discoidin domain-containing receptor 1 (Homo sapiens) (UniProt Q08345); assay: Binding affinity to wild-type human partial length DDR1 (R565 to V876 residues) expressed in bacterial expression system assessed as residual binding level at 1 uM by Kinomescan method relative to control
[13] = target: Calcium/calmodulin-dependent protein kinase type 1B (Homo sapiens) (UniProt Q6P2M8); assay: Binding affinity to wild-type human partial length CAMK1B (W9 to A311 residues) expressed in mammalian expression system assessed as residual binding level at 1 uM by Kinomescan method relative to control
[14] = Drug uptake in mouse plasma at 2 mg/kg, iv after 2 hrs; type: ADME, organism-based
[15] = target: Mitogen-activated protein kinase kinase kinase 6 (Homo sapiens) (UniProt O95382); assay: Binding affinity to wild-type human partial length ASK2 (M278 to R972 residues) expressed in mammalian expression system assessed as residual binding level at 1 uM by Kinomescan method relative to control
[16] = target: AP2-associated protein kinase 1 (Homo sapiens) (UniProt Q2M2I8); assay: Binding affinity to human wild-type AAK1 (G25 to L333 residues) expressed in bacterial expression system assessed as residual binding level at 1 uM by Kinomescan method relative to control
[17] = target: Serine/threonine-protein kinase VRK2 (Homo sapiens) (UniProt Q86Y07); assay: Binding affinity to wild-type human partial length VRK2 (M1 to T336 residues) expressed in mammalian expression system assessed as residual binding level at 1 uM by Kinomescan method relative to control
[18] = target: Mitogen-activated protein kinase kinase kinase 11 (Homo sapiens) (UniProt Q16584); assay: Binding affinity to wild-type human partial length MLK3 (I77 to W399 residues) expressed in bacterial expression system assessed as residual binding level at 1 uM by Kinomescan method relative to control
[19] = target: Calcium/calmodulin-dependent protein kinase kinase 2 (Homo sapiens) (UniProt Q96RR4); assay: Binding affinity to wild-type human partial length CAMKK2 (D65 to V471 residues) expressed in bacterial expression system assessed as residual binding level at 1 uM by Kinomescan method relative to control
[20] = target: Phosphorylase b kinase gamma catalytic chain, liver/testis isoform (Homo sapiens) (UniProt P15735); assay: Binding affinity to wild-type human partial length PHKG2 (M1 to W300 residues) expressed in bacterial expression system assessed as residual binding level at 1 uM by Kinomescan method relative to control
[21] = target: Interleukin-1 receptor-associated kinase 3 (Homo sapiens) (UniProt Q9Y616); assay: Binding affinity to wild-type human partial length IRAK3 (V147 to E596 residues) expressed in bacterial expression system assessed as residual binding level at 1 uM by Kinomescan method relative to control
[22] = target: Serine/threonine-protein kinase 26 (Homo sapiens) (UniProt Q9P289); assay: Binding affinity to wild-type human full length MST4 (M1 to P416 residues) expressed in mammalian expression system assessed as residual binding level at 1 uM by Kinomescan method relative to control; method in brief: as §2
[23] = target: Citron Rho-interacting kinase (Homo sapiens) (UniProt O14578); assay: Binding affinity to wild-type human partial length CIT (M68 to E432 residues) expressed in bacterial expression system assessed as residual binding level at 1 uM by Kinomescan method relative to control
[24] = target: Mitogen-activated protein kinase 10 (Homo sapiens) (UniProt P53779); assay: Binding affinity to wild-type human partial length JNK3 (V28 to Q422 residues) expressed in mammalian expression system assessed as residual binding level at 1 uM by Kinomescan method relative to control

Sequence of Wee1-like protein kinase 2 (Homo sapiens) (P0C1S8 whole entry, looked up, the tested form may be a part): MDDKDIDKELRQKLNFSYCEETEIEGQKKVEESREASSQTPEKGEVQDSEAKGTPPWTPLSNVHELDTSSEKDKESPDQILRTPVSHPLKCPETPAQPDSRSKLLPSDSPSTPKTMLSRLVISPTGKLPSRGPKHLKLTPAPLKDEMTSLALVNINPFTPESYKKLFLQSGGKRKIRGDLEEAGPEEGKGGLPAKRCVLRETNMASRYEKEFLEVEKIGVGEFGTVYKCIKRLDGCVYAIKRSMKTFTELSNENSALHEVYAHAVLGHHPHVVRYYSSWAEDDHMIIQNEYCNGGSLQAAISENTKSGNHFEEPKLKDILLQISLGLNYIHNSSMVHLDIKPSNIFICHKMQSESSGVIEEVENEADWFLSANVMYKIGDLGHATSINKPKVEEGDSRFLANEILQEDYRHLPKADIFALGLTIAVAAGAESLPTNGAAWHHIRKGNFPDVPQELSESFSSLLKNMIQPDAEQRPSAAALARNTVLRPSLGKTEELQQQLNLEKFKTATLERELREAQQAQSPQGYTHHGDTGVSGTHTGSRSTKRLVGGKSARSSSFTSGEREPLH
Sequence of Ribosomal protein S6 kinase alpha-5 (Homo sapiens) (O75582 whole entry, looked up, the tested form may be a part): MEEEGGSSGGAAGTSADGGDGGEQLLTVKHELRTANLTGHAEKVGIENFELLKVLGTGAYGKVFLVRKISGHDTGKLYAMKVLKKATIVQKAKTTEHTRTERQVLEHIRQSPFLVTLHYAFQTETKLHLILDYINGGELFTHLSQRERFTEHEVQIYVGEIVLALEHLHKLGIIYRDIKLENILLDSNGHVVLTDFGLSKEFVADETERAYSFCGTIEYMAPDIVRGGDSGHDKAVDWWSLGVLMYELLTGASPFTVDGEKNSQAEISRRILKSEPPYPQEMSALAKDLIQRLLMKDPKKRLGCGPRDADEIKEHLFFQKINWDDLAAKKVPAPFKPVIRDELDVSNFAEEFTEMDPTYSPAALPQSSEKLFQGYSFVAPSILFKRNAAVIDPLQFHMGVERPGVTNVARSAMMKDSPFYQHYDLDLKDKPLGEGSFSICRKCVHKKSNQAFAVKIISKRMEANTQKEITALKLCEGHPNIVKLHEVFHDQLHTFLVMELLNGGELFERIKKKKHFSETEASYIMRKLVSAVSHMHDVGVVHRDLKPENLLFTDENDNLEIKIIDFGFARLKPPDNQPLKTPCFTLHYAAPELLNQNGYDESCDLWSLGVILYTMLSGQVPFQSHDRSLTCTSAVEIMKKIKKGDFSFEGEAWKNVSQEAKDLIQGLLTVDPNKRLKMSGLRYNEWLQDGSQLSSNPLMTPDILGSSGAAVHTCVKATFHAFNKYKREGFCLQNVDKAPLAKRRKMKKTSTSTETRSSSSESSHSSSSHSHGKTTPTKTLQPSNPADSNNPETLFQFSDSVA
Sequence of Phosphorylase b kinase gamma catalytic chain, liver/testis isoform (Homo sapiens) (P15735 whole entry, the tested form may be a part, canonical isoform): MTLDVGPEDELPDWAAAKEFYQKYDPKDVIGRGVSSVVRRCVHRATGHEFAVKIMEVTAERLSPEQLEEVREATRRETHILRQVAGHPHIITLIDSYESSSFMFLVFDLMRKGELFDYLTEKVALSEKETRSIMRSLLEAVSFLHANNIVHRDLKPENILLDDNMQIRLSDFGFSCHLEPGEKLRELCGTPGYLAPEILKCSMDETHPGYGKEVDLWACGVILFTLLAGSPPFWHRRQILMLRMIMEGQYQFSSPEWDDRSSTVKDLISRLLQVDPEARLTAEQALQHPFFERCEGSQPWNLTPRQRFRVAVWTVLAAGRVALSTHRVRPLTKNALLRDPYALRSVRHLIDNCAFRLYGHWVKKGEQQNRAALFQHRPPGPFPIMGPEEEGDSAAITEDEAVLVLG
Sequence of Citron Rho-interacting kinase (Homo sapiens) (O14578 whole entry, the tested form may be a part): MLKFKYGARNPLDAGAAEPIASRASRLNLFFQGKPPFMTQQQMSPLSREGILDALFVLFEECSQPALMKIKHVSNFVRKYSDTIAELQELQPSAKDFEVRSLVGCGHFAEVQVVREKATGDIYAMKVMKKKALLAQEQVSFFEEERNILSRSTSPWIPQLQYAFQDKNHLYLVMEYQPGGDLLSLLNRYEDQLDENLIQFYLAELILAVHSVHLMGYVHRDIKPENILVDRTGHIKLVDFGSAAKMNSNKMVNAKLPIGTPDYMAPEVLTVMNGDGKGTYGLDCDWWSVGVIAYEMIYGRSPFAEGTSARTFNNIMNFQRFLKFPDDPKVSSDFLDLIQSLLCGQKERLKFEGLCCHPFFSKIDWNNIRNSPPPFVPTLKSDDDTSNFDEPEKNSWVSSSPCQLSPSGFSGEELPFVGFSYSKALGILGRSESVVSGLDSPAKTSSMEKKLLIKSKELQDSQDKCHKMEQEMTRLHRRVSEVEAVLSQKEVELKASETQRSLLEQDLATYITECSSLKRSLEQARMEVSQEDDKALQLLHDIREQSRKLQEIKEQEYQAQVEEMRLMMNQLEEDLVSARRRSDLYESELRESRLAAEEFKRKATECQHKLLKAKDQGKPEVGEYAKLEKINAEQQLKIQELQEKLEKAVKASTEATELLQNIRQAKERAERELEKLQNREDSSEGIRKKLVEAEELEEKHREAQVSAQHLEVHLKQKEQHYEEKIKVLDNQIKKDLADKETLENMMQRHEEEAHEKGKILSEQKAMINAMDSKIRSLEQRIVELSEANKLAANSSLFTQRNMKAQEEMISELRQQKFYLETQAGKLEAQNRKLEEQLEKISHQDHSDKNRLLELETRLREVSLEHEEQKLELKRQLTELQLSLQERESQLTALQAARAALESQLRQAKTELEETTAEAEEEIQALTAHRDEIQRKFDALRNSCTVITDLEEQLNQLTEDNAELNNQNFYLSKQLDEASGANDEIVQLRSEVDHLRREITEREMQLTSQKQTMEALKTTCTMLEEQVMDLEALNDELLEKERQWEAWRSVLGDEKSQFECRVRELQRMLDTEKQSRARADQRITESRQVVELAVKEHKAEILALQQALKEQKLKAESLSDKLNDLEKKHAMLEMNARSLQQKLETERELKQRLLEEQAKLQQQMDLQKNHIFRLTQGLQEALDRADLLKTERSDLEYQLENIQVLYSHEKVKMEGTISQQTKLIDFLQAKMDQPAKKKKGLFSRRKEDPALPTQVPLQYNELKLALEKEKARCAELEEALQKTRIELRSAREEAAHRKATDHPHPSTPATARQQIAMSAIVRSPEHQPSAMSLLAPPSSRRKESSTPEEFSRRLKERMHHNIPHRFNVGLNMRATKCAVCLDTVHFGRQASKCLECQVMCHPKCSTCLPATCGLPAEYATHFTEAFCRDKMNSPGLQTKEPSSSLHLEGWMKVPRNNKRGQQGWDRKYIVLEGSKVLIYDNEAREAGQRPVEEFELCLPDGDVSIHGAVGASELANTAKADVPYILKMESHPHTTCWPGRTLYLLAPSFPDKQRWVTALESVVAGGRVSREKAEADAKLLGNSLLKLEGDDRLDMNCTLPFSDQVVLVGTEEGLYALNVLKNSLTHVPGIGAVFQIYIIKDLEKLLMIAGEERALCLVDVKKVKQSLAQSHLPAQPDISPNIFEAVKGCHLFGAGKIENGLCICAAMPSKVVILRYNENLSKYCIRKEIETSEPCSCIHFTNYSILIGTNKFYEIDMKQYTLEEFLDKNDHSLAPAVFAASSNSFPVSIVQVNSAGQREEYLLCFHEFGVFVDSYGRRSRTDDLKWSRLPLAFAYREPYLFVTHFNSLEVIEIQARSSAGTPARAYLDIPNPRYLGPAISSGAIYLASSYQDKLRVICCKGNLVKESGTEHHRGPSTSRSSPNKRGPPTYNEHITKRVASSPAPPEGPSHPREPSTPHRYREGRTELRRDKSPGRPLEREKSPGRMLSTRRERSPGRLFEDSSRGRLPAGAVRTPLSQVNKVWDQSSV
Sequence of Serine/threonine-protein kinase tousled-like 2 (Homo sapiens) (Q86UE8 whole entry, looked up, the tested form may be a part): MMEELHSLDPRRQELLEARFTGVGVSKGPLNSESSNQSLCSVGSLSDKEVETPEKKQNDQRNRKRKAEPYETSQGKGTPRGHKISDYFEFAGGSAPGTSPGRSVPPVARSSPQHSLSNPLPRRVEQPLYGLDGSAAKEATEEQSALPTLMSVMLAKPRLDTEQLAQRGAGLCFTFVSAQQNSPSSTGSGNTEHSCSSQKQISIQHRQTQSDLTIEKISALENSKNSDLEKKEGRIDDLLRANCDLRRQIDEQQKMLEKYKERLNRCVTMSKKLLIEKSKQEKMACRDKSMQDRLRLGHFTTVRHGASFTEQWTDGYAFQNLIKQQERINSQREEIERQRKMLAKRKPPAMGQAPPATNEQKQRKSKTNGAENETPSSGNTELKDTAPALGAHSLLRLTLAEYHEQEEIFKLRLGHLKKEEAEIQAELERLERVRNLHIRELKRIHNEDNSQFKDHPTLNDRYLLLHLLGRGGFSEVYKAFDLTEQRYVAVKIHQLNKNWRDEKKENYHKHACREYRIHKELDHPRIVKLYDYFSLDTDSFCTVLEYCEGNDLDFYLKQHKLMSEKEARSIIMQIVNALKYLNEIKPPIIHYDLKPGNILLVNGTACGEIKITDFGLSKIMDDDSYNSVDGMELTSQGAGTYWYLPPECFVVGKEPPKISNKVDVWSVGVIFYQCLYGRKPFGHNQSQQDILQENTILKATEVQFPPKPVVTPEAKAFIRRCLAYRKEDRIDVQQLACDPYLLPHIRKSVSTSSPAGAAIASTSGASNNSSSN
Sequence of Serine/threonine-protein kinase VRK2 (Homo sapiens) (Q86Y07 whole entry, the tested form may be a part): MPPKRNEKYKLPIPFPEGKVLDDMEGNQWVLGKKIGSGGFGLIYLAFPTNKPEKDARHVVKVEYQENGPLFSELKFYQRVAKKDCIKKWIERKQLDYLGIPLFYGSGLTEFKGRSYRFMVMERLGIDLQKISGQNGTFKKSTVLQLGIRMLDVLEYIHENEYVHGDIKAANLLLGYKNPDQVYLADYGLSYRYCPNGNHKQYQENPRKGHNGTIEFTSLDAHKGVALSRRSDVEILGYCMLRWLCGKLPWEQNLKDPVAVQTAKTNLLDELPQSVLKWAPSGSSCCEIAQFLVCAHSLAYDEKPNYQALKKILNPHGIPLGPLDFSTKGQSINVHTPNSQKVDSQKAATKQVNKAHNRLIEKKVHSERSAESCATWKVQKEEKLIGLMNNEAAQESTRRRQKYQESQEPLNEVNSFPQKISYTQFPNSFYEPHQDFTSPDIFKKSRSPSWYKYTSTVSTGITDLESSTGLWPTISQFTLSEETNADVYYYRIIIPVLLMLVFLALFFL

## C=CC(=O)Nc1cc(Nc2ncc(Cl)c(Nc3ccccc3S(=O)(=O)C(C)C)n2)c(OC)cc1N(C)CCN(C)C
[1]
  Activity: 40%
[2]
  Activity: 0%
[3]
  Activity: 93%
[4]
  Activity: 93%
[5]
  Activity: 9.1%
[6]
  Activity: 2.9%
[7]
  Activity: 100%
[8]
  Activity: 85%
[9]
  Activity: 91%
[10]
  Activity: 93%
[11]
  Activity: 16%
[12]
  Activity: 16%
[13]
  Activity: 15%
[14]
  concentration at 2 h: 100 nM
[15]
  Activity: 21%
[16]
  Activity: 72%
[17]
  Activity: 98%
[18]
  Activity: 82%
[19]
  Activity: 1.6%
[20]
  Activity: 10%
[21]
  Activity: 37%
[22]
  Activity: 29%
[23]
  Activity: 99%
[24]
  Activity: 82%
